Test results: ChEMBL document CHEMBL1157468, “Design, synthesis, and testing of non-nephrotoxic desazadesferrithiocin polyether analogues” (J Med Chem, 2008)

What was measured:
[1] = test system: Rattus norvegicus; test: Iron-clearing efficiency in non-iron-overloaded Sprague-Dawley rat at 300 umol/kg, po after 24 hrs relative to control; type: functional
In short: (§1)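 Male Sprague–Dawley rats (400–450 g), not iron-loaded and bile duct-cannulated, got one dose of 50, 150 or 300 µmol/kg po, or 300 µmol/kg sc. Vehicle was water or the monosodium salt. Bile was collected every 3 h for 24 h and urine at 24 h. Iron was measured by atomic absorption. Efficiency was treated minus control iron excretion, divided by theoretical output (2:1 ligand:iron), as a percent; mean ± SEM.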

[2] = test system: Rattus norvegicus; test: Iron-clearing efficiency in non-iron-overloaded Sprague-Dawley rat at 150 umol/kg, po after 24 hrs relative to control; type: functional; in short: as §1
[3] = test system: Rattus norvegicus; test: Iron-clearing efficiency in non-iron-overloaded Sprague-Dawley rat bile assessed as iron excretion at 300 umol/kg, po; type: functional; in short: as §1
[4] = test system: Rattus norvegicus; test: Iron-clearing efficiency in non-iron-overloaded Sprague-Dawley rat bile assessed as iron excretion at 150 umol/kg, po; type: functional; in short: as §1
[5] = test system: Rattus norvegicus; test: Iron-clearing efficiency in non-iron-overloaded Sprague-Dawley rat at 300 umol/kg, sc after 24 hrs relative to control; type: functional; in short: as §1
[6] = test system: Sapajus apella; test: Iron-clearing efficiency in iron-overloaded Cebus apella at 150 umol/kg, po after 2 days relative to control; type: functional
In short: (§2)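 Monkeys (Cebus apella, 3.5–4 kg) were iron-loaded to about 500 mg Fe/kg with iv iron dextran and rested at least 60 days. They then got one 150 µmol/kg dose, po or sc. Feces and urine were collected every 24 h from 4 days before to 5 days after dosing, and iron was measured by flame atomic absorption. Efficiency was the 2-day post-drug iron minus the 4-day pre-drug baseline, divided by theoretical output (2:1 ligand:iron); mean ± SEM.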

[7] = test system: Sapajus apella; test: Iron-clearing efficiency in iron-overloaded Cebus apella at 150 umol/kg, sc after 2 days relative to control; type: functional; in short: as §2
[8] = test system: Rattus norvegicus; test: Toxicity in iron-overloaded Sprague-Dawley rat assessed as survival at 119 umol/kg/day, po after 30 days by non-renal perfusion protocol; type: organism-based; conditions: in vivo, 720 h
[9] = test system: Rattus norvegicus; test: Nephrotoxicity in Sprague-Dawley rat assessed as heavy vacuolized renal tubules at […] for 7 days by renal perfusion studies; type: toxicity, organism-based; conditions: in vivo, 168 h, in the assay text read “237 umol/kg” for “273 umol/kg”
In short: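 Male Sprague–Dawley rats (200–250 g), fasted overnight, got 237 µmol/kg/dose po twice daily (474 µmol/kg/day) for 7 days and were fed about 3 h post-drug. Untreated age-matched rats were controls. One day post-drug, under pentobarbital, kidneys were perfusion-fixed with glutaraldehyde in Tyrode's buffer and embedded in TAAB. 500 nm sections were stained with toluidine blue and examined by light microscopy at 400×.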

[10] = test system: Liver; test: Biodistribution in Sprague-Dawley rat liver assessed per gram tissue wet weight at 300 umol/kg, sc after 1 hr; type: ADME, organism-based; conditions: in vivo
[11] = test system: Liver; test: Biodistribution in Sprague-Dawley rat liver assessed per gram tissue wet weight at 300 umol/kg, po after 1 hr; type: ADME, organism-based; conditions: in vivo
In short: (§3)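 Male Sprague–Dawley rats (250–350 g) got one 300 µmol/kg dose, po or sc. Vehicle was water or the monosodium salt (free acid plus 1 equiv NaOH). Three rats per time point were euthanized by CO2 at 1, 2 or 4 h. Plasma came from citrated cardiac blood; liver, kidney, heart and pancreas were removed. Drug levels were measured by HPLC with UV detection at 310 nm against linear calibration curves (detection limit 0.25 µM).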

[12] = test system: Liver; test: Biodistribution in Sprague-Dawley rat liver assessed per gram tissue wet weight at 300 umol/kg, sc after 2 hrs; type: ADME, organism-based; conditions: in vivo
[13] = test system: Liver; test: Biodistribution in Sprague-Dawley rat liver assessed per gram tissue wet weight at 300 umol/kg, po after 2 hrs; type: ADME, organism-based; conditions: in vivo; in short: as §3
[14] = test system: Liver; test: Biodistribution in Sprague-Dawley rat liver assessed per gram tissue wet weight at 300 umol/kg, sc after 4 hrs; type: ADME, organism-based; conditions: in vivo
[15] = test system: Liver; test: Biodistribution in Sprague-Dawley rat liver assessed per gram tissue wet weight at 300 umol/kg, po after 4 hrs; type: ADME, organism-based; conditions: in vivo; in short: as §3
[16] = test system: Kidney; test: Biodistribution in Sprague-Dawley rat kidney assessed per gram tissue wet weight at 300 umol/kg, sc after 1 hr; type: ADME, organism-based; conditions: in vivo
[17] = test system: Kidney; test: Biodistribution in Sprague-Dawley rat kidney assessed per gram tissue wet weight at 300 umol/kg, po after 1 hr; type: ADME, organism-based; conditions: in vivo; in short: as §3
[18] = test system: Kidney; test: Biodistribution in Sprague-Dawley rat kidney assessed per gram tissue wet weight at 300 umol/kg, sc after 2 hrs; type: ADME, organism-based; conditions: in vivo
[19] = test system: Kidney; test: Biodistribution in Sprague-Dawley rat kidney assessed per gram tissue wet weight at 300 umol/kg, po after 2 hrs; type: ADME, organism-based; conditions: in vivo; in short: as §3
[20] = test system: Kidney; test: Biodistribution in Sprague-Dawley rat kidney assessed per gram tissue wet weight at 300 umol/kg, sc after 4 hrs; type: ADME, organism-based; conditions: in vivo
[21] = test system: Kidney; test: Biodistribution in Sprague-Dawley rat kidney assessed per gram tissue wet weight at 300 umol/kg, po after 4 hrs; type: ADME, organism-based; conditions: in vivo; in short: as §3
[22] = test system: Heart; test: Biodistribution in Sprague-Dawley rat heart assessed per gram tissue wet weight at 300 umol/kg, sc after 1 hr; type: ADME, organism-based; conditions: in vivo
[23] = test system: Heart; test: Biodistribution in Sprague-Dawley rat heart assessed per gram tissue wet weight at 300 umol/kg, po after 1 hr; type: ADME, organism-based; conditions: in vivo; in short: as §3
[24] = test system: Heart; test: Biodistribution in Sprague-Dawley rat heart assessed per gram tissue wet weight at 300 umol/kg, sc after 2 hrs; type: ADME, organism-based; conditions: in vivo
[25] = test system: Heart; test: Biodistribution in Sprague-Dawley rat heart assessed per gram tissue wet weight at 300 umol/kg, po after 2 hrs; type: ADME, organism-based; conditions: in vivo; in short: as §3
[26] = test system: Heart; test: Biodistribution in Sprague-Dawley rat heart assessed per gram tissue wet weight at 300 umol/kg, po after 4 hrs; type: ADME, organism-based; conditions: in vivo; in short: as §3
[27] = test system: Pancreas; test: Biodistribution in Sprague-Dawley rat pancreas assessed per gram tissue wet weight at 300 umol/kg, sc after 1 hr; type: ADME, organism-based; conditions: in vivo
[28] = test system: Pancreas; test: Biodistribution in Sprague-Dawley rat pancreas assessed per gram tissue wet weight at 300 umol/kg, po after 1 hr; type: ADME, organism-based; conditions: in vivo; in short: as §3
[29] = test system: Pancreas; test: Biodistribution in Sprague-Dawley rat pancreas assessed per gram tissue wet weight at 300 umol/kg, sc after 2 hrs; type: ADME, organism-based; conditions: in vivo
[30] = test system: Pancreas; test: Biodistribution in Sprague-Dawley rat pancreas assessed per gram tissue wet weight at 300 umol/kg, po after 2 hrs; type: ADME, organism-based; conditions: in vivo; in short: as §3
[31] = test system: Pancreas; test: Biodistribution in Sprague-Dawley rat pancreas assessed per gram tissue wet weight at 300 umol/kg, sc after 4 hrs; type: ADME, organism-based; conditions: in vivo
[32] = test system: Plasma; test: Biodistribution in Sprague-Dawley rat plasma at 300 umol/kg, sc after 1 hr; type: ADME, organism-based; conditions: in vivo
[33] = test system: Plasma; test: Biodistribution in Sprague-Dawley rat plasma at 300 umol/kg, po after 1 hr; type: ADME, organism-based; conditions: in vivo; in short: as §3
[34] = test system: Plasma; test: Biodistribution in Sprague-Dawley rat plasma at 300 umol/kg, sc after 2 hrs; type: ADME, organism-based; conditions: in vivo
[35] = test system: Plasma; test: Biodistribution in Sprague-Dawley rat plasma at 300 umol/kg, po after 2 hrs; type: ADME, organism-based; conditions: in vivo; in short: as §3
[36] = test system: Plasma; test: Biodistribution in Sprague-Dawley rat plasma at 300 umol/kg, sc after 4 hrs; type: ADME, organism-based; conditions: in vivo
[37] = test system: Plasma; test: Biodistribution in Sprague-Dawley rat plasma at 300 umol/kg, po after 4 hrs; type: ADME, organism-based; conditions: in vivo; in short: as §3

C[C@]1(C(=O)O)CSC(c2ccc(O)cc2O)=N1 [DEFERITRIN]
Activity [1]: 1.1% | Activity [2]: 1.5% | Activity [3]: >98% | Activity [4]: >98% | Activity [5]: 1.1% | Activity [6]: 16.8% | Activity [7]: 15.9% | Activity [8]: Non-toxic | Activity [9]: Toxic | Drug uptake [10]: 80 nmol/g | Drug uptake [11]: 131 nmol/g | Drug uptake [12]: 48 nmol/g | Drug uptake [13]: 73 nmol/g | Drug uptake [14]: 25 nmol/g | Drug uptake [15]: 44 nmol/g | Drug uptake [16]: 179 nmol/g | Drug uptake [17]: 208 nmol/g | Drug uptake [18]: 97 nmol/g | Drug uptake [19]: 100 nmol/g | Drug uptake [20]: 27 nmol/g | Drug uptake [21]: 61 nmol/g | Drug uptake [22]: 13 nmol/g | Drug uptake [23]: 8 nmol/g | Drug uptake [24]: 5 nmol/g | Drug uptake [25]: 5 nmol/g | Drug uptake [26]: 3 nmol/g | Drug uptake [27]: 28 nmol/g | Drug uptake [28]: 13 nmol/g | Drug uptake [29]: 6 nmol/g | Drug uptake [30]: 9 nmol/g | Drug uptake [31]: 6 nmol/g | Drug uptake [32]: 34 nmol/g | Drug uptake [33]: 31 nmol/g | Drug uptake [34]: 13 nmol/g | Drug uptake [35]: 8 nmol/g | Drug uptake [36]: 2 nmol/g | Drug uptake [37]: 5 nmol/g
